# Experimental data taken from ChEMBL document CHEMBL1124364, “3-Sulfonyl-1-carba-1-dethiacephems” (1989).
# Tested on: Enterobacter cloacae
# Assay: Minimum inhibitory concentration against Enterobacter cloacae (265A beta-lactamase containing)
# Assay type: functional
# Details: Enterobacter cloacae; read-out: MIC
# How it was run: (§1)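 Agar dilution: compounds diluted in 0.1 M phosphate buffer pH 7.0 and incorporated into Mueller-Hinton agar with 1% Bacto-Supplement C at 50 °C. Fresh overnight cultures diluted to about 1×10^4 cells/µL; 1 µL spotted on plates. Incubated overnight at 35 °C in ambient air. MIC taken as the lowest concentration preventing visible growth.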
row,SMILES,MIC [µg/mL]
1,N[C@@H](C(=O)N[C@@H]1C(=O)N2C(C(=O)O)=C(Cl)CS[C@H]12)c1ccccc1 [CEFACLOR ANHYDROUS],> 128
2,CO/N=C(\C(=O)N[C@@H]1C(=O)N2C(C(=O)O)=C(COC(C)=O)CS[C@H]12)c1csc(N)n1 [CEFOTAXIME],32

# Tested on: Enterobacter cloacae
# Assay: Minimum inhibitory concentration against Enterobacter cloacae (EB5)
# Assay type: functional
# Details: Enterobacter cloacae; read-out: MIC
# How it was run: as §1
row,SMILES,MIC [µg/mL]
1,N[C@@H](C(=O)N[C@@H]1C(=O)N2C(C(=O)O)=C(Cl)CS[C@H]12)c1ccccc1 [CEFACLOR ANHYDROUS],16
2,CO/N=C(\C(=O)N[C@@H]1C(=O)N2C(C(=O)O)=C(COC(C)=O)CS[C@H]12)c1csc(N)n1 [CEFOTAXIME],0.125

# Tested on: Escherichia coli
# Assay: Minimum inhibitory concentration against Escherichia coli (EC14)
# Assay type: functional
# Details: Escherichia coli; read-out: MIC
# How it was run: as §1
row,SMILES,MIC [µg/mL]
1,N[C@@H](C(=O)N[C@@H]1C(=O)N2C(C(=O)O)=C(Cl)CS[C@H]12)c1ccccc1 [CEFACLOR ANHYDROUS],0.5
2,CO/N=C(\C(=O)N[C@@H]1C(=O)N2C(C(=O)O)=C(COC(C)=O)CS[C@H]12)c1csc(N)n1 [CEFOTAXIME],0.03

# Tested on: Escherichia coli
# Assay: Minimum inhibitory concentration against Escherichia coli (TEM beta-lactamase containing)
# Assay type: functional
# Details: Escherichia coli; read-out: MIC
# How it was run: as §1
row,SMILES,MIC [µg/mL]
1,N[C@@H](C(=O)N[C@@H]1C(=O)N2C(C(=O)O)=C(Cl)CS[C@H]12)c1ccccc1 [CEFACLOR ANHYDROUS],1
2,CO/N=C(\C(=O)N[C@@H]1C(=O)N2C(C(=O)O)=C(COC(C)=O)CS[C@H]12)c1csc(N)n1 [CEFOTAXIME],0.03

# Tested on: Haemophilus influenzae
# Assay: Minimum inhibitory concentration against Haemophilus influenzae (C.L.)
# Assay type: functional
# Details: Haemophilus influenzae; read-out: MIC
# How it was run: as §1
row,SMILES,MIC [µg/mL]
1,N[C@@H](C(=O)N[C@@H]1C(=O)N2C(C(=O)O)=C(Cl)CS[C@H]12)c1ccccc1 [CEFACLOR ANHYDROUS],2
2,CO/N=C(\C(=O)N[C@@H]1C(=O)N2C(C(=O)O)=C(COC(C)=O)CS[C@H]12)c1csc(N)n1 [CEFOTAXIME],0.015

# Tested on: Klebsiella
# Assay: Minimum inhibitory concentration against Klebsiella (KAE beta-lactamase containing)
# Assay type: functional
# Details: Klebsiella; read-out: MIC
# How it was run: as §1
row,SMILES,MIC [µg/mL]
1,N[C@@H](C(=O)N[C@@H]1C(=O)N2C(C(=O)O)=C(Cl)CS[C@H]12)c1ccccc1 [CEFACLOR ANHYDROUS],> 128
2,CO/N=C(\C(=O)N[C@@H]1C(=O)N2C(C(=O)O)=C(COC(C)=O)CS[C@H]12)c1csc(N)n1 [CEFOTAXIME],2

# Tested on: Klebsiella
# Assay: Minimum inhibitory concentration against Klebsiella (X26)
# Assay type: functional
# Details: Klebsiella; read-out: MIC
# How it was run: as §1
row,SMILES,MIC [µg/mL]
1,N[C@@H](C(=O)N[C@@H]1C(=O)N2C(C(=O)O)=C(Cl)CS[C@H]12)c1ccccc1 [CEFACLOR ANHYDROUS],0.25
2,CO/N=C(\C(=O)N[C@@H]1C(=O)N2C(C(=O)O)=C(COC(C)=O)CS[C@H]12)c1csc(N)n1 [CEFOTAXIME],0.008

# Tested on: Morganella morganii
# Assay: Minimum inhibitory concentration against Proteus morganii (PR 15)
# Assay type: functional
# Details: Morganella morganii; read-out: MIC
# How it was run: as §1
row,SMILES,MIC [µg/mL]
1,N[C@@H](C(=O)N[C@@H]1C(=O)N2C(C(=O)O)=C(Cl)CS[C@H]12)c1ccccc1 [CEFACLOR ANHYDROUS],> 128
2,CO/N=C(\C(=O)N[C@@H]1C(=O)N2C(C(=O)O)=C(COC(C)=O)CS[C@H]12)c1csc(N)n1 [CEFOTAXIME],0.25

# Tested on: Pseudomonas aeruginosa
# Assay: Minimum inhibitory concentration against Pseudomonas aeruginosa (X528)
# Assay type: functional
# Details: Pseudomonas aeruginosa; read-out: MIC
# How it was run: as §1
row,SMILES,MIC [µg/mL]
1,N[C@@H](C(=O)N[C@@H]1C(=O)N2C(C(=O)O)=C(Cl)CS[C@H]12)c1ccccc1 [CEFACLOR ANHYDROUS],> 128
2,CO/N=C(\C(=O)N[C@@H]1C(=O)N2C(C(=O)O)=C(COC(C)=O)CS[C@H]12)c1csc(N)n1 [CEFOTAXIME],32

# Tested on: Providencia rettgeri
# Assay: Minimum inhibitory concentration against Proteus rettgeri (C24)
# Assay type: functional
# Details: Providencia rettgeri; read-out: MIC
# How it was run: as §1
row,SMILES,MIC [µg/mL]
1,N[C@@H](C(=O)N[C@@H]1C(=O)N2C(C(=O)O)=C(Cl)CS[C@H]12)c1ccccc1 [CEFACLOR ANHYDROUS],64
2,CO/N=C(\C(=O)N[C@@H]1C(=O)N2C(C(=O)O)=C(COC(C)=O)CS[C@H]12)c1csc(N)n1 [CEFOTAXIME],0.125

# Tested on: Salmonella
# Assay: Minimum inhibitory concentration against Salmonella (X514)
# Assay type: functional
# Details: Salmonella; read-out: MIC
# How it was run: as §1
row,SMILES,MIC [µg/mL]
1,N[C@@H](C(=O)N[C@@H]1C(=O)N2C(C(=O)O)=C(Cl)CS[C@H]12)c1ccccc1 [CEFACLOR ANHYDROUS],2
2,CO/N=C(\C(=O)N[C@@H]1C(=O)N2C(C(=O)O)=C(COC(C)=O)CS[C@H]12)c1csc(N)n1 [CEFOTAXIME],0.03

# Tested on: Staphylococcus epidermidis
# Assay: Minimum inhibitory concentration against Staphylococcus epidermidis (222)
# Assay type: functional
# Details: Staphylococcus epidermidis; read-out: MIC
# How it was run: as §1
row,SMILES,MIC [µg/mL]
1,N[C@@H](C(=O)N[C@@H]1C(=O)N2C(C(=O)O)=C(Cl)CS[C@H]12)c1ccccc1 [CEFACLOR ANHYDROUS],4
2,CO/N=C(\C(=O)N[C@@H]1C(=O)N2C(C(=O)O)=C(COC(C)=O)CS[C@H]12)c1csc(N)n1 [CEFOTAXIME],2

# Tested on: Streptococcus pyogenes
# Assay: Minimum inhibitory concentration against Streptococcus pyogenes (C203)
# Assay type: functional
# Details: Streptococcus pyogenes; read-out: MIC
# How it was run: as §1
row,SMILES,MIC [µg/mL]
1,N[C@@H](C(=O)N[C@@H]1C(=O)N2C(C(=O)O)=C(Cl)CS[C@H]12)c1ccccc1 [CEFACLOR ANHYDROUS],0.25
2,CO/N=C(\C(=O)N[C@@H]1C(=O)N2C(C(=O)O)=C(COC(C)=O)CS[C@H]12)c1csc(N)n1 [CEFOTAXIME],0.015

# Tested on: Streptococcus pneumoniae
# Assay: Minimum inhibitory concentration against Streptococcus pneumoniae (PARK)
# Assay type: functional
# Details: Streptococcus pneumoniae; read-out: MIC
# How it was run: as §1
row,SMILES,MIC [µg/mL]
1,N[C@@H](C(=O)N[C@@H]1C(=O)N2C(C(=O)O)=C(Cl)CS[C@H]12)c1ccccc1 [CEFACLOR ANHYDROUS],1
2,CO/N=C(\C(=O)N[C@@H]1C(=O)N2C(C(=O)O)=C(COC(C)=O)CS[C@H]12)c1csc(N)n1 [CEFOTAXIME],0.015

# Tested on: Staphylococcus aureus
# Assay: Minimum inhibitory concentration against Staphylococcus aureus (X1.1)
# Assay type: functional
# Details: Staphylococcus aureus; read-out: MIC
# How it was run: as §1
row,SMILES,MIC [µg/mL]
1,N[C@@H](C(=O)N[C@@H]1C(=O)N2C(C(=O)O)=C(Cl)CS[C@H]12)c1ccccc1 [CEFACLOR ANHYDROUS],2
2,CO/N=C(\C(=O)N[C@@H]1C(=O)N2C(C(=O)O)=C(COC(C)=O)CS[C@H]12)c1csc(N)n1 [CEFOTAXIME],2
